Activity calls are given as the source filed them. The rule behind the calls is not given here.
How the values were obtained:
[1] = biological target: T1, Adenosine receptor A1 (Homo sapiens) (UniProt P30542); assay: Activity at human A1 adenosine receptor expressed in CHO cells assessed as inhibition of forskolin-stimulated cAMP production at 10 uM after 30 min; format: functional, cell-based
T1 sequence (whole entry): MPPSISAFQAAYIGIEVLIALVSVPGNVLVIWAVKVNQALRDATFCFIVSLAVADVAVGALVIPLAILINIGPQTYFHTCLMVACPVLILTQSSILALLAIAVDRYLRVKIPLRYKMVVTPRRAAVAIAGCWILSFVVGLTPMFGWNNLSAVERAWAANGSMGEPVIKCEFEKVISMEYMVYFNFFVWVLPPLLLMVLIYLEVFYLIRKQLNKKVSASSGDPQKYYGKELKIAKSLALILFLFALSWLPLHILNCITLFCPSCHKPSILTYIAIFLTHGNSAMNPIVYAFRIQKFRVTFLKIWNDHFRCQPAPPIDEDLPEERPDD

Adenosine receptor A1 = biological target: T2, Adenosine receptor A1 (Homo sapiens, UniProt P30542); assay: Displacement of [3H]R-PIA from human A1 adenosine receptor expressed in CHO cells after 60 min by Perkin Elmer Liquid Scintillation Analyzer; format: cell-based
T2 sequence (P30542 whole entry): T1 sequence (whole entry)

Adenosine receptor A2a [2] = biological target: T3, Adenosine receptor A2a (Homo sapiens, UniProt P29274); assay: Displacement of [3H]CGS21680 from human A2a adenosine receptor expressed in HEK293 cells at 10 uM after 60 min by Perkin Elmer Liquid Scintillation Analyzer; format: cell-based
T3 sequence (P29274 whole entry): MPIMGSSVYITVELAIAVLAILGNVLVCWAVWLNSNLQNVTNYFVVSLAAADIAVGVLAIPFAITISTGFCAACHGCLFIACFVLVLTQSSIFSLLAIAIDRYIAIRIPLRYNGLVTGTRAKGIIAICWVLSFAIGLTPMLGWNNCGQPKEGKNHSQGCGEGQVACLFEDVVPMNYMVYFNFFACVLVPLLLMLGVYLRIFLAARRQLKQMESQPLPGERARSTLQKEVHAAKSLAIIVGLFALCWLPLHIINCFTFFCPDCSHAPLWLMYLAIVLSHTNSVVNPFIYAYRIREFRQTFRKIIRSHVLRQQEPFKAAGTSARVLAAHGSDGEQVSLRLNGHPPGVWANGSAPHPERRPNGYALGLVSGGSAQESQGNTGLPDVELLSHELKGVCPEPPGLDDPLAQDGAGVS

Adenosine receptor A3 = biological target: T4, Adenosine receptor A3 (Homo sapiens, UniProt P0DMS8); assay: Displacement of [125I]I-AB-MECA from human A3 adenosine receptor expressed in CHO cells after 60 min Packard Cobra 2 gamma-counter; format: cell-based
T4 sequence (P0DMS8 whole entry): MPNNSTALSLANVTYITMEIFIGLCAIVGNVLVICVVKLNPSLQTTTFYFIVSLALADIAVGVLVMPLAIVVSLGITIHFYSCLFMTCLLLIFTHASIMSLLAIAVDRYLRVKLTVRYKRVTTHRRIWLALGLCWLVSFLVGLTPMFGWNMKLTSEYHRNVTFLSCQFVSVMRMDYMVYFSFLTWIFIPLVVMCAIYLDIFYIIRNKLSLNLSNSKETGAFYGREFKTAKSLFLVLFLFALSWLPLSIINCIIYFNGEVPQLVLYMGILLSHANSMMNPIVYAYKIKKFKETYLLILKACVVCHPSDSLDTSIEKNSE

Mus musculus [3] = assay: Anticonvulsant activity in ip dosed CF-1 albino mouse administered as single dose after 1 hr by corneal kindled mouse test; format: functional, organism-based
Outline: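 Mice corneally kindled twice daily (3 mA, 3 s, about 12 days, tetracaine/saline drop before each stimulation) and re-stimulated the day before testing. Single i.p. dose given (n = 4 or 8), then challenged with 3 mA for 3 s at 1 h post-injection. EC50 (±SE) determined.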

Mus musculus [4] = assay: Toxicity in ip dosed CF-1 albino mouse assessed as behavioral changes by rotarod test; format: organism-based; conditions: in vivo
Mus musculus [5] = assay: Anticonvulsant activity in CF-1 albino mouse assessed as protection against subcutaneous metrazol-induced seizures at 1 mg/kg, ip; format: functional, organism-based; set-up: dose 1 mg/kg
Outline: (§1)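 Dosed i.p. at 0.01 ml/g from a DMSO stock diluted to 10% DMSO (v/v) final. Single doses tested in traditional MES or s.c. metrazol seizure tests at the time of peak effect. Scored qualitatively as number of animals protected from convulsions (groups of 4–8).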

Mus musculus [6] = assay: Anticonvulsant activity in CF-1 albino mouse assessed as protection against maximal electroshock-induced seizures at 1 mg/kg, ip by MES test; format: functional, organism-based; set-up: dose 1 mg/kg; outline: as §1
Mus musculus [7] = assay: Anticonvulsant activity in ip dosed CF-1 albino mouse assessed as protection against 6 Hz psychomotor seizure after 1 hr by minimal clonic seizure test; format: functional; conditions: CF-1, ip
Outline: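 Corneal 6 Hz stimulation (32 mA, 3 s, CC97) applied 1 h post-dose (time of peak effect). Absence of minimal clonic/automatistic behavior counted as protection.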

Mus musculus [8] = assay: Anticonvulsant activity in CF-1 albino mouse assessed as protection against maximal electroshock-induced seizures at 3 mg/kg, ip by MES test; format: functional, organism-based; set-up: dose 3 mg/kg; outline: as §1
Mus musculus [9] = assay: Anticonvulsant activity in CF-1 albino mouse assessed as protection against maximal electroshock-induced seizures at 2 mg/kg, ip by MES test; format: functional, organism-based; set-up: dose 2 mg/kg; outline: as §1
Mus musculus [10] = assay: Anticonvulsant activity in CF-1 albino mouse assessed as protection against subcutaneous metrazol-induced seizures at 3 mg/kg, ip; format: functional, organism-based; set-up: dose 3 mg/kg; outline: as §1
[11] = biological target: T1, Adenosine receptor A1 (Homo sapiens); assay: Displacement of [3H]R-PIA from human A1 adenosine receptor expressed in CHO cells at 10 uM after 60 min by Perkin Elmer Liquid Scintillation Analyzer; format: cell-based
Adenosine receptor A2a [12] = biological target: T3, Adenosine receptor A2a; assay: Displacement of [3H]CGS21680 from human A2a adenosine receptor expressed in HEK293 cells after 60 min by Perkin Elmer Liquid Scintillation Analyzer; format: cell-based
Homo sapiens = species on record: Homo sapiens; assay: Selectivity ratio of Ki for human A2a adenosine receptor to Ki for human A1 adenosine receptor
[13] = biological target: Adenosine receptors; A1 & A3 (Homo sapiens) (UniProt P30542+P0DMS8); assay: Selectivity ratio of Ki for human A3 adenosine receptor to Ki for human A1 adenosine receptor
Mus musculus [14] = assay: Toxicity in ip dosed CF-1 albino mouse assessed as behavioral changes after 4 hrs by rotarod test; format: organism-based; conditions: in vivo

SMILES: O[C@@H]1[C@H](O)[C@@H]2C[C@@H]2[C@H]1n1cnc2c(N[C@@H](c3ccccc3)C3CC3)nc(Cl)nc21
- inhibition [1]: -7.4%
- Ki (Adenosine receptor A1): 3000 nM
- inhibition (Adenosine receptor A2a [2]): 46%
- Ki (Adenosine receptor A3): 790 nM

SMILES: O[C@@H]1[C@H](O)[C@@H]2C[C@@H]2[C@H]1n1cnc2c(NCC(C3CC3)C3CC3)nc(Cl)nc21
- inhibition [1]: -9%
- inhibition (Adenosine receptor A2a [2]): 45%

SMILES: CC(C)[C@@H](Nc1nc(Cl)nc2c1ncn2[C@H]1[C@H](O)[C@H](O)[C@@H]2C[C@@H]21)C1CC1
- inhibition [1]: 33.8%

SMILES: CC[C@@H](Nc1nc(Cl)nc2c1ncn2[C@H]1[C@H](O)[C@H](O)[C@@H]2C[C@@H]21)C1CC1
- inhibition [1]: 37.3%

SMILES: OC[C@H]1O[C@@H](n2cnc3c(NC4CCCC4)ncnc32)[C@H](O)[C@@H]1O
- inhibition [1]: 100%

SMILES: CC[C@H](Nc1nc(Cl)nc2c1ncn2[C@H]1[C@H](O)[C@H](O)[C@@H]2C[C@@H]21)C1CC1
- inhibition [1]: 57.9%

SMILES: O[C@@H]1[C@H](O)[C@@H]2C[C@@H]2[C@H]1n1cnc2c(NC(C3CC3)C3CC3)nc(Cl)nc21
- EC50 (Mus musculus [3]): 1.79 mg/kg
- TD50 (Mus musculus [4]): > 30 mg/kg
- Activity (Mus musculus [5]): inactive
- Activity (Mus musculus [6]): inactive
- ED50 (Mus musculus [7]): 2.74 mg/kg
- Activity (Mus musculus [8]): inactive
- Activity (Mus musculus [9]): inactive
- Activity (Mus musculus [10]): inactive

SMILES: O[C@@H]1[C@H](O)[C@@H]2C[C@@H]2[C@H]1n1cnc2c(NC(C3CCCC3)C3CCCC3)nc(Cl)nc21
- inhibition [11]: 34%

SMILES: O=C(O)c1cnn(-c2nc(NC(C3CC3)C3CC3)c3ncn([C@H]4[C@H](O)[C@H](O)[C@@H]5C[C@@H]54)c3n2)c1
- Ki (Adenosine receptor A1): 1080 nM
- inhibition (Adenosine receptor A2a [2]): 17%
- Ki (Adenosine receptor A3): 640 nM

SMILES: COC(=O)c1cnn(-c2nc(NC(C3CC3)C3CC3)c3ncn([C@H]4[C@H](O)[C@H](O)[C@@H]5C[C@@H]54)c3n2)c1
- Ki (Adenosine receptor A1): 730 nM
- Ki (Adenosine receptor A3): 490 nM
- Ki (Adenosine receptor A2a [12]): 4110 nM

SMILES: CC(C)[C@H](Nc1nc(Cl)nc2c1ncn2[C@H]1[C@H](O)[C@H](O)[C@@H]2C[C@@H]21)C1CC1
- inhibition [1]: 20.8%

SMILES: O[C@@H]1[C@H](O)[C@@H]2C[C@@H]2[C@H]1n1cnc2c(N[C@H](c3ccccc3)C3CC3)nc(Cl)nc21
- inhibition [1]: -2.4%
- inhibition (Adenosine receptor A2a [2]): 36%
- Ki (Adenosine receptor A3): 2200 nM
- inhibition [11]: 50%

SMILES: O[C@@H]1[C@H](O)[C@@H]2C[C@@H]2[C@H]1n1cnc2c(N[C@H](C3CCC3)C3CC3)nc(Cl)nc21
- inhibition [1]: 18.1%
- Ki (Adenosine receptor A1): 120 nM
- Ratio Ki (Homo sapiens): 53
- Ki (Adenosine receptor A3): 2790 nM
- Ki (Adenosine receptor A2a [12]): 6450 nM
- Ratio Ki [13]: 23

SMILES: O[C@@H]1[C@H](O)[C@@H]2C[C@@H]2[C@H]1n1cnc2c(NC(C3CC3)C3CC3)ncnc21
- Ki (Adenosine receptor A1): 56.1 nM
- inhibition (Adenosine receptor A2a [2]): 38%
- Ki (Adenosine receptor A3): 17 nM

SMILES: NNc1nc(NC(C2CC2)C2CC2)c2ncn([C@H]3[C@H](O)[C@H](O)[C@@H]4C[C@@H]43)c2n1
- Ki (Adenosine receptor A1): 210 nM
- inhibition (Adenosine receptor A2a [2]): 43%
- Ki (Adenosine receptor A3): 70 nM

SMILES: NCCNC(=O)Cc1ccc(NC(=O)Cc2ccc(Nc3ncnc4c3ncn4[C@@H]3O[C@H](CO)[C@@H](O)[C@H]3O)cc2)cc1
- inhibition [1]: 94%
- TD50 (Mus musculus [14]): 0.14 mg/kg
- Activity (Mus musculus [5]): inactive
- Activity (Mus musculus [6]): inactive
- ED50 (Mus musculus [7]): 0.03 mg/kg
- Ki (Adenosine receptor A3): 12.4 nM
- Activity (Mus musculus [8]): inactive
- Activity (Mus musculus [9]): inactive
- Activity (Mus musculus [10]): inactive

SMILES: O[C@@H]1[C@H](O)[C@@H]2C[C@@H]2[C@H]1n1cnc2c(NC(C3CC3)C3CC3)nc(I)nc21
- Ki (Adenosine receptor A1): 488 nM
- Ki (Adenosine receptor A3): 182 nM
- Ki (Adenosine receptor A2a [12]): 2230 nM

SMILES: OC[C@H]1O[C@@H](n2cnc3c(NC4CCCC4)nc(Cl)nc32)[C@H](O)[C@@H]1O
- Activity (Mus musculus [5]): inactive
- Activity (Mus musculus [6]): inactive
- ED50 (Mus musculus [7]): 0.12 mg/kg
- Activity (Mus musculus [8]): inactive
- Activity (Mus musculus [9]): inactive
- Activity (Mus musculus [10]): inactive

SMILES: O[C@@H]1[C@H](O)[C@@H]2C[C@@H]2[C@H]1n1cnc2c(N[C@@H](C3CCC3)C3CC3)nc(Cl)nc21
- inhibition [1]: 33.4%
- Ki (Adenosine receptor A1): 270 nM
- Ki (Adenosine receptor A3): 2930 nM
- Ki (Adenosine receptor A2a [12]): 5470 nM

SMILES: O[C@@H]1[C@H](O)[C@@H]2C[C@@H]2[C@H]1n1cnc2c(N[C@H](CC3CC3)C3CC3)nc(Cl)nc21
- inhibition [1]: 18.4%

SMILES: O[C@@H]1[C@H](O)[C@@H]2C[C@@H]2[C@H]1n1cnc2c(N[C@@H](CC3CC3)C3CC3)nc(Cl)nc21
- inhibition [1]: 24%

From ChEMBL document CHEMBL2169760 (J Med Chem, 2012)
